pIC50, pKi: −log10 of the molar value. Activity calls are given as the source filed them. No cut-off for these calls is given here.
Columns and labels:
[1] = target: T1, Histone-lysine N-methyltransferase EZH2 (Homo sapiens, UniProt Q15910); experiment: Inhibition of EZH2-mediated proliferation of human PC3 cells after 6 days by chemiluminescence analysis; assay type: cell-based; conditions: PC-3
Target sequence in this assay (Q15910 whole entry, looked up): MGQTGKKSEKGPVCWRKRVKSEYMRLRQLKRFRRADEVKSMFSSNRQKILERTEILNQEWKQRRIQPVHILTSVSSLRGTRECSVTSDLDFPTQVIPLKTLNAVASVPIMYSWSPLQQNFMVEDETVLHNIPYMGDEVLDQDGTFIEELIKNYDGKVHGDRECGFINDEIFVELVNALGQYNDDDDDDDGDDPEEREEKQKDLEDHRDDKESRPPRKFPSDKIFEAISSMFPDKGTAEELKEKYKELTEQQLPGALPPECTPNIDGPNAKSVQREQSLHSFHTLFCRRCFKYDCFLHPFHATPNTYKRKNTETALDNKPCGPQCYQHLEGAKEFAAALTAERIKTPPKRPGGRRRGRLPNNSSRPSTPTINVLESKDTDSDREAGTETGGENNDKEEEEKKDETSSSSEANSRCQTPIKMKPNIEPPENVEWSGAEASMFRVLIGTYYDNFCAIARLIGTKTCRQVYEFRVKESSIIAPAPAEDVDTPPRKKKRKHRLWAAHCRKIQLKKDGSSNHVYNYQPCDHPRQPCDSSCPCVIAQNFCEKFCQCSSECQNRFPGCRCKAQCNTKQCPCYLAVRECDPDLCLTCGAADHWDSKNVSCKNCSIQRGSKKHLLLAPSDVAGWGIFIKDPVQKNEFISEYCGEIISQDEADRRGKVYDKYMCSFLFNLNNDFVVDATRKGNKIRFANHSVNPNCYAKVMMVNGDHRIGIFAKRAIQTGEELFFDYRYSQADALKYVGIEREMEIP

[2] = target: T1, Histone-lysine N-methyltransferase EZH2; experiment: Inhibition of EZH2-mediated proliferation of human DU145 cells after 6 days by chemiluminescence analysis; assay type: cell-based; conditions: DU-145
Target sequence in this assay (Q15910 whole entry, looked up): as above

[3] = target: T1, Histone-lysine N-methyltransferase EZH2; experiment: Inhibition of EZH2-mediated proliferation of human ZR-75-1 cells after 6 days by chemiluminescence analysis; assay type: cell-based
Target sequence in this assay (Q15910 whole entry, looked up): as above

[4] = target: T1, Histone-lysine N-methyltransferase EZH2; experiment: Inhibition of EZH2-mediated proliferation of human SKBR3 cells after 6 days by chemiluminescence analysis; assay type: cell-based; conditions: SK-BR-3
Target sequence in this assay (Q15910 whole entry, looked up): as above

[5] = target: T1, Histone-lysine N-methyltransferase EZH2; experiment: Inhibition of EZH2-mediated proliferation of human […] cells after 6 days by chemiluminescence analysis; assay type: cell-based
Target sequence in this assay (Q15910 whole entry, looked up): as above

[6] = target: T1, Histone-lysine N-methyltransferase EZH2; experiment: Inhibition of EZH2-mediated nuclear H3K27 methylation in human HCC1806 cells at >1000 nM after 72 hrs by immunofluorescence analysis; assay type: cell-based
In short: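 HCC1806 breast cancer cells were exposed to compound for 72 h. Nuclear H3K27me3 was quantified by an immunofluorescence imaging assay and normalized to total H3. […] Values are the mean of at least three independent replicates.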
Target sequence in this assay (Q15910 whole entry, looked up): as above

[7] = target: T1, Histone-lysine N-methyltransferase EZH2; experiment: Inhibition of EZH2-mediated nuclear H3K27 methylation in human HCC1806 cells after 72 hrs by immunofluorescence analysis; assay type: cell-based
In short: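 HCC1806 breast cancer cells were exposed to compound for 72 h. Nuclear H3K27me3 was quantified by an immunofluorescence imaging assay and normalized to total H3. Values are the mean of at least three independent replicates.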

[8] = target: T2, Histone-lysine N-methyltransferase SETD7 (Homo sapiens, UniProt Q8WTS6); experiment: Inhibition of SET7 using histone H3 as substrate preincubated for 10 mins followed by addition of [3H]SAM and incubated for 60 mins
T2 sequence (Q8WTS6 whole entry): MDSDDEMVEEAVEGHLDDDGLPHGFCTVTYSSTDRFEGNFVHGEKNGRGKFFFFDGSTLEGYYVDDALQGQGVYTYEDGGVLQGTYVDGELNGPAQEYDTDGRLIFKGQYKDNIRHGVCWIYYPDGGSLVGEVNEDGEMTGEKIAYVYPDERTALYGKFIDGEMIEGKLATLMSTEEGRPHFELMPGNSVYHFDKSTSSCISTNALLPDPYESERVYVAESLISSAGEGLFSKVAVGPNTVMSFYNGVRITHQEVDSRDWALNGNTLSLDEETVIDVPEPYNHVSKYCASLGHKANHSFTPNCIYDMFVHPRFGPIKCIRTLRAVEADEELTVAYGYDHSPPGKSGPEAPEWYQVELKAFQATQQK
In short: (§1)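 Panel of methyltransferases tested for selectivity. […] Values are the mean of at least two independent replicates.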

[9] = target: T3, Histone-arginine methyltransferase CARM1 (Homo sapiens, UniProt Q86X55); experiment: Inhibition of PRMT4 using histone H3 as substrate preincubated for 10 mins followed by addition of [3H]SAM and incubated for 60 mins; in short: as §1
T3 sequence (Q86X55 whole entry): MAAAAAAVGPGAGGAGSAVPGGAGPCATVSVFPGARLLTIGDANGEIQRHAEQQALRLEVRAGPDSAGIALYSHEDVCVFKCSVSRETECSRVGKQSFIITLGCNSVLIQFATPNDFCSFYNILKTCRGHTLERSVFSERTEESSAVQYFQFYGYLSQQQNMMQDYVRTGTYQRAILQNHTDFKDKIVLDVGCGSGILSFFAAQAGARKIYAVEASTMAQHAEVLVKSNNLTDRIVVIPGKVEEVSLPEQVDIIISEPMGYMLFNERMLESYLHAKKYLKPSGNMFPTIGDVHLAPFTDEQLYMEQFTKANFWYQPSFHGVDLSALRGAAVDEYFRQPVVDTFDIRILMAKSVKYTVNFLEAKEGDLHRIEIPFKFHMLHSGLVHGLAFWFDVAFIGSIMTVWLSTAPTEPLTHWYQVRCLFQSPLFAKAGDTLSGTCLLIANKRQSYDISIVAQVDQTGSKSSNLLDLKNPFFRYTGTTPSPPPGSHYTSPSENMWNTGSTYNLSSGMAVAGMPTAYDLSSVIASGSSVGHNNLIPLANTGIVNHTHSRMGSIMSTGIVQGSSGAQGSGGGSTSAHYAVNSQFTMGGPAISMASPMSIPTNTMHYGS

[10] = target: Protein arginine N-methyltransferase 3 (Homo sapiens, UniProt O60678); experiment: Inhibition of PRMT3 using histone H3 as substrate preincubated for 10 mins followed by addition of [3H]SAM and incubated for 60 mins; in short: as §1
[11] = target: Histone-lysine N-methyltransferase, H3 lysine-79 specific (Homo sapiens, UniProt Q8TEK3); experiment: Inhibition of DOT1L using core histone as substrate preincubated for 10 mins followed by addition of [3H]SAM and incubated for 60 mins; in short: as §1
[12] = target: DNA (cytosine-5)-methyltransferase 3B (Mus musculus, UniProt O88509); experiment: Inhibition of mouse DNMT3b1 using lambda DNA as substrate preincubated for 10 mins followed by addition of [3H]SAM and incubated for 60 mins; in short: as §1
[13] = target: DNA (cytosine-5)-methyltransferase 3A (Homo sapiens, UniProt Q9Y6K1); experiment: Inhibition of DNMT3a using lambda DNA as substrate preincubated for 10 mins followed by addition of [3H]SAM and incubated for 60 mins; in short: as §1
[14] = target: EZH1/SUZ12/EED/AEBP2/RBBP4 complex; experiment: Inhibition of PRC2 complex of EZH1, EED, SUZ12, AEBP2 and RbAp48 using histone H3 peptide (21 to 44) as substrate and [3H]SAM after 1 hr by SPA; assay type: protein-complex assay; in short: as §1
[15] = target: EZH2/SUZ12/EED/RBBP7/RBBP4; experiment: Inhibition of PRC2 complex of FLAG-EZH2, EED, SUZ12, AEBP2 and RbAp48 using histone H3 peptide (21 to 44) as substrate and [3H]SAM after 30 mins; assay type: protein-complex assay; conditions: read-out: Ki(app)
[16] = target: Histone-lysine N-methyltransferase 2B (Homo sapiens, UniProt Q9UMN6); experiment: Inhibition of MLL4 using core histone as substrate preincubated for 10 mins followed by addition of [3H]SAM and incubated for 60 mins; in short: as §1
[17] = target: Histone-lysine N-methyltransferase 2C (Homo sapiens, UniProt Q8NEZ4); experiment: Inhibition of MLL3 using core histone as substrate preincubated for 10 mins followed by addition of [3H]SAM and incubated for 60 mins; in short: as §1
[18] = target: Histone-lysine N-methyltransferase 2D (Homo sapiens, UniProt O14686); experiment: Inhibition of MLL2 using core histone as substrate preincubated for 10 mins followed by addition of [3H]SAM and incubated for 60 mins; in short: as §1
[19] = target: Histone-lysine N-methyltransferase 2A (Homo sapiens, UniProt Q03164); experiment: Inhibition of MLL1 using core histone as substrate preincubated for 10 mins followed by addition of [3H]SAM and incubated for 60 mins; in short: as §1

Chain of DNA (cytosine-5)-methyltransferase 3A (Q9Y6K1 whole entry, looked up): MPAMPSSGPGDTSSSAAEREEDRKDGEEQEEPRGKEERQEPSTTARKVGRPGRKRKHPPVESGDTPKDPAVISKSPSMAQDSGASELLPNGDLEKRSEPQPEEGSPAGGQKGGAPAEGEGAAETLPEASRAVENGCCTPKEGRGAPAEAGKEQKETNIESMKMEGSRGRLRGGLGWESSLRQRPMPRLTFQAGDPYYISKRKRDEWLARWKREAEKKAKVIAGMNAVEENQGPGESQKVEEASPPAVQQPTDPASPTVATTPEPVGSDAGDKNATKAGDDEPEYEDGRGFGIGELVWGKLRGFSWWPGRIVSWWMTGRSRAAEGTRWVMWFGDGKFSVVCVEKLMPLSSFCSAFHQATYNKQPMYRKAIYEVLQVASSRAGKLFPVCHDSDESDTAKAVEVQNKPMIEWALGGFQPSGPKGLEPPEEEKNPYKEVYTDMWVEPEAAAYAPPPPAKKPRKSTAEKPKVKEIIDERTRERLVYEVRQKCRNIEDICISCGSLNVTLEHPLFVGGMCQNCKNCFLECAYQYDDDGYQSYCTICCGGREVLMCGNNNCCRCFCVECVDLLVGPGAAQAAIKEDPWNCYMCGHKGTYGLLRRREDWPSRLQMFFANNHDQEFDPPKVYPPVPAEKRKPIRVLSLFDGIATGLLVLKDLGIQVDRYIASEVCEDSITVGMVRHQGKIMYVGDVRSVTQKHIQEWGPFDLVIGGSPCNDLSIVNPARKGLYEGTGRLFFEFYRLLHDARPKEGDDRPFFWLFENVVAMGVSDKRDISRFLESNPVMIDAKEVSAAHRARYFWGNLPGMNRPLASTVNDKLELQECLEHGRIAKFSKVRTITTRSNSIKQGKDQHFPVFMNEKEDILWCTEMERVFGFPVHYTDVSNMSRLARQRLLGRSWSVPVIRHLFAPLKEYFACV
Chain of Protein arginine N-methyltransferase 3 (O60678 whole entry): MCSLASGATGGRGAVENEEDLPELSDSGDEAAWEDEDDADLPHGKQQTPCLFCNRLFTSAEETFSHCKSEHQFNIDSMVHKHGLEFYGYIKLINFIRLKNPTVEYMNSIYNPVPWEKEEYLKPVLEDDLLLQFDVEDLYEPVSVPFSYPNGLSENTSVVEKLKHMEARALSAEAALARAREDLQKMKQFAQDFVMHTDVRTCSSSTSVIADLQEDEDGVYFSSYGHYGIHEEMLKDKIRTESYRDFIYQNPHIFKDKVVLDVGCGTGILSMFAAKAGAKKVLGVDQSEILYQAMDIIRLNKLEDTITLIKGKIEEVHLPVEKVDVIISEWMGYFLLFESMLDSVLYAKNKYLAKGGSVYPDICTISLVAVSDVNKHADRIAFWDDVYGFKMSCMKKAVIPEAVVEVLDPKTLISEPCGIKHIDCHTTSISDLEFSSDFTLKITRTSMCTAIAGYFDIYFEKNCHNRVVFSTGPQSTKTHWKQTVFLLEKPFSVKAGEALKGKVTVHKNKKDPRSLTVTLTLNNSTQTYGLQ
Chain of Histone-lysine N-methyltransferase, H3 lysine-79 specific (Q8TEK3 whole entry): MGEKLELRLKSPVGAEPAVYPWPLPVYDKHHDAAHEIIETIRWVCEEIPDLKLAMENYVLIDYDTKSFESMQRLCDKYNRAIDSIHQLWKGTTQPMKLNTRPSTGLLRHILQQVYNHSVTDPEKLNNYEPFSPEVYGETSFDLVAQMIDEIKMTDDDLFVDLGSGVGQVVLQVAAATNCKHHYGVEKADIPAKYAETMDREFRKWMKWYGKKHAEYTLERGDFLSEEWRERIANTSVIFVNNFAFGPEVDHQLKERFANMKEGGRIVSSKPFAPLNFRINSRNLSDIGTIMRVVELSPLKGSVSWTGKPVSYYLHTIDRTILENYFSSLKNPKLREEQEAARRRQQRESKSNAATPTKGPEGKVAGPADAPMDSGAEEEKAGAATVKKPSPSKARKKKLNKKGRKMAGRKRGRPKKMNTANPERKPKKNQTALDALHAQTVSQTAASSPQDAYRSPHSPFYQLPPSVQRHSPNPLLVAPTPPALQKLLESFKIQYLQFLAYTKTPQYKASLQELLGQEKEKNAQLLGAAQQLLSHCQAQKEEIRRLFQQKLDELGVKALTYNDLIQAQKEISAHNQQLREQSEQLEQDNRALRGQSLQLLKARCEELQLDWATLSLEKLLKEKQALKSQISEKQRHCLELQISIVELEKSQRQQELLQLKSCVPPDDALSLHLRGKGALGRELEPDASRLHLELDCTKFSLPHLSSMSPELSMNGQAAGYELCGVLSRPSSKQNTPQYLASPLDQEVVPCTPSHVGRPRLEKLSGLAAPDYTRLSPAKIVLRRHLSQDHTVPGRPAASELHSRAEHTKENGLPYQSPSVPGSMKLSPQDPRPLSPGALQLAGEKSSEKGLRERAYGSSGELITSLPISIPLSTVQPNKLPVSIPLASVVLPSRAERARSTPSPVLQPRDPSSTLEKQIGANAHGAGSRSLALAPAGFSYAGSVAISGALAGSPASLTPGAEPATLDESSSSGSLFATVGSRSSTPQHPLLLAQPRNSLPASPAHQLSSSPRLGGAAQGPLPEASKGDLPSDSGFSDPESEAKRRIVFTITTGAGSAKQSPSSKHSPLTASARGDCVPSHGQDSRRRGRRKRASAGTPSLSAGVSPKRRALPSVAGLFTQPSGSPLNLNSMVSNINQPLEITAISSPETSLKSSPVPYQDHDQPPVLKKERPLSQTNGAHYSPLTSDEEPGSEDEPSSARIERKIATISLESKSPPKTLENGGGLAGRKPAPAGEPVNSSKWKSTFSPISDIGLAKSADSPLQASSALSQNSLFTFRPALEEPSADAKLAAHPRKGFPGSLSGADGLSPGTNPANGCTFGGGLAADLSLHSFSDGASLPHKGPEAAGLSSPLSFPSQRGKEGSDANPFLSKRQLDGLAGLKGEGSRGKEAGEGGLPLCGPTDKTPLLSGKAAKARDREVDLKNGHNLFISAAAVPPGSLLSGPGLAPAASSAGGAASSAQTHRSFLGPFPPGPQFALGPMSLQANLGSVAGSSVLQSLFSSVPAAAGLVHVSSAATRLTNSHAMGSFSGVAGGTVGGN

inhibition [1]	inhibition [2]	inhibition [3]	inhibition [4]	inhibition [5]	inhibition [6] [%]	pIC50 [7]	inhibition [7]	pIC50 [8]	pIC50 [9]	pIC50 [10]	pIC50 [11]	pIC50 [12]	pIC50 [13]	pIC50 [14]	pKi [15]	pIC50 [16]	pIC50 [17]	pIC50 [18]	pIC50 [19]	SMILES
Active	Active	Active	Active	Active	> 90	6.49	Dose-dependent effect	3.67	< 4.00	< 4.00	< 4.00	< 4.00	< 4.00	5.60	8.10					Cc1cc(C)c(CNC(=O)c2cc(-c3ccc(N4CCN(C)CC4)nc3)cc3c2cnn3C(C)C)c(=O)[nH]1
						6.76		4.20	3.89	4.13	< 4.00	< 4.00	< 4.00	6.62	8.92	< 4.00	< 4.00	< 4.00	< 4.00	CCCc1cc(C)[nH]c(=O)c1CNC(=O)c1cc(-c2ccnc(N3CCN(C)CC3)c2)cc2c1cnn2C(C)C
						7.10		4.31	3.94	4.27	< 4.00	< 4.00	< 4.00	7.00	9.22					CCCc1cc(C)[nH]c(=O)c1CNC(=O)c1cc(-c2ccc(N3CCN(C)CC3)nc2)cc2c1cnn2C(C)C

Source: ChEMBL document CHEMBL2202955, “Identification of Potent, Selective, Cell-Active Inhibitors of the Histone Lysine Methyltransferase EZH2” (ACS Med Chem Lett, 2012)
